Measured values published in the array DNA melting data of Ke et al. (doi:10.1101/2024.01.08.574731).

What was measured:
[1] = folding enthalpy; higher = less favourable; fluorescence melt of hairpins on a sequencing array, two-state fit; conditions: sodium 0.088 M
In short: (§1)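 Folding enthalpy and melting temperature come from bootstrapped two-state fits to Cy3 fluorescence of library hairpins carrying annealed Cy3 and quencher oligos on a sequenced MiSeq flow cell. Imaging was done in 50 mM Na-HEPES pH 8.0, 25 mM NaCl, stepping by 2.5 °C up to 60 °C, and signals were normalised to pre-quench Cy3 and to control constructs. Results of four replicates were combined by inverse variance, and fitted temperatures were raised by 9.35 °C to match UV melts.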

[2] = melting temperature; fluorescence melt of hairpins on a sequencing array, two-state fit, raised by 9.35 °C to match UV melts; conditions: sodium 0.088 M
In short: as §1

## GCACGACCGAAAGGTTGC (((..(((....))))))
[1]
  folding enthalpy: -14.4 kcal/mol
[2]
  Tm: 38.1 °C

## GAAACGAAAGTTTC (((((....)))))
[1]
  folding enthalpy: -29.1 kcal/mol
[2]
  Tm: 53.4 °C

## GATCAGATGCTGATC ((((((...))))))
[1]
  folding enthalpy: -30.6 kcal/mol
[2]
  Tm: 49.4 °C

## GCGCTGGCGAAAGCCCGC (((..(((....))))))
[1]
  folding enthalpy: -17 kcal/mol
[2]
  Tm: 55.5 °C

## GATCAGCATGCTGATC ((((((....))))))
[1]
  folding enthalpy: -47.5 kcal/mol
[2]
  Tm: 60.8 °C

## CGGTTTCGGAAACGACCG (((..(((....))))))
[1]
  folding enthalpy: -17.1 kcal/mol
[2]
  Tm: 38 °C

## GGCTAAGCGAAAGCTGCC (((..(((....))))))
[1]
  folding enthalpy: -23.7 kcal/mol
[2]
  Tm: 54.6 °C

## GGCAAGCGAAAGCTGCC (((.(((....))))))
[1]
  folding enthalpy: -33.4 kcal/mol
[2]
  Tm: 68.9 °C

## GGATAGGGAAACCTACCC ((.((((....)))).))
[1]
  folding enthalpy: -21.9 kcal/mol
[2]
  Tm: 35.2 °C

## GGGACGGCGAAAGCCCCC (((..(((....))))))
[1]
  folding enthalpy: -14.8 kcal/mol
[2]
  Tm: 42.3 °C

## GCGTGAGTACGC ((((....))))
[1]
  folding enthalpy: -19.9 kcal/mol
[2]
  Tm: 52.5 °C

## GCTTTTGCGAAAGCAAGC (((..(((....))))))
[1]
  folding enthalpy: -10.3 kcal/mol
[2]
  Tm: 35 °C

## GCACGCGAAAGCGGGTGC ((((((....)))..)))
[1]
  folding enthalpy: -17.4 kcal/mol
[2]
  Tm: 66.1 °C

## GGACACGAAAGTGATTCC ((((((....)))..)))
[1]
  folding enthalpy: -14.7 kcal/mol
[2]
  Tm: 31.7 °C

## GCAAGCGAAAGCTGATGC ((((((....)))..)))
[1]
  folding enthalpy: -16.3 kcal/mol
[2]
  Tm: 45.7 °C

## GCCCTGCGAAAGCTCGGC (((..((....))..)))
[1]
  folding enthalpy: -19.3 kcal/mol
[2]
  Tm: 46.9 °C

## GTGGACCGAAAGGTTCAC (((.(((....))).)))
[1]
  folding enthalpy: -36.7 kcal/mol
[2]
  Tm: 59.8 °C

## GCAAAGCGAAAGCGCTGC (((..((....))..)))
[1]
  folding enthalpy: -16.9 kcal/mol
[2]
  Tm: 57.4 °C

## GATCTTCGGAAAGATC ((((((....))))))
[1]
  folding enthalpy: -29.1 kcal/mol
[2]
  Tm: 38.9 °C

## GACGCGGCGAAAGCCGTC (((..(((....))))))
[1]
  folding enthalpy: -5.1 kcal/mol
[2]
  Tm: 32.6 °C

## GCAGTTGGAAACGACTGC (((((.(....).)))))
[1]
  folding enthalpy: -39.5 kcal/mol
[2]
  Tm: 55.3 °C

## GAGAGCCGAAAGGCACTC (((.(((....))).)))
[1]
  folding enthalpy: -20.2 kcal/mol
[2]
  Tm: 61.1 °C

## GCGTAGCCACGC ((((....))))
[1]
  folding enthalpy: -9.67 kcal/mol
[2]
  Tm: 58.3 °C

## GGTAGGCGAAAGCCCACC (((.(((....))).)))
[1]
  folding enthalpy: -17.1 kcal/mol
[2]
  Tm: 51.9 °C

## GCCGACACGAAAGTGGGC (((..(((....))))))
[1]
  folding enthalpy: -24.5 kcal/mol
[2]
  Tm: 53.1 °C

## GATCAGCGAGCTGATC ((((((....))))))
[1]
  folding enthalpy: -44.7 kcal/mol
[2]
  Tm: 61.4 °C

## GCGATCCTCGC ((((...))))
[1]
  folding enthalpy: -20.9 kcal/mol
[2]
  Tm: 50.3 °C

## CGGCCGGAAACGGCCCCG ((((((....)))..)))
[1]
  folding enthalpy: -6 kcal/mol
[2]
  Tm: 35.4 °C

## GTGGGGGGAAACTCCCAC (((((.(....).)))))
[1]
  folding enthalpy: -35.3 kcal/mol
[2]
  Tm: 56.2 °C

## GCATAGGCGAAAGCCTGC (((..(((....))))))
[1]
  folding enthalpy: -13.5 kcal/mol
[2]
  Tm: 49 °C

## GCGGGGCGAAAGCTCGGC ((.(.((....)).).))
[1]
  folding enthalpy: -16.4 kcal/mol
[2]
  Tm: 56.3 °C

## GCTGCCGAAAGGCTCAGC ((((((....)))..)))
[1]
  folding enthalpy: -15 kcal/mol
[2]
  Tm: 44.4 °C

## GGCTAGGGAAACCTGGTC (.(.(((....))).).)
[1]
  folding enthalpy: -30.6 kcal/mol
[2]
  Tm: 35.5 °C

## GTCATCGAAAGATTGGAC ((((((....)))..)))
[1]
  folding enthalpy: -17.7 kcal/mol
[2]
  Tm: 30.9 °C

## GGACTTCCGAAAGGATCC (((..(((....))))))
[1]
  folding enthalpy: -12.7 kcal/mol
[2]
  Tm: 29.1 °C

## GTAGTTGGAAACAACTAC (((((((....)))))))
[1]
  folding enthalpy: -43.5 kcal/mol
[2]
  Tm: 56.1 °C

## GACCCAGGAAACCGGGTC (((((.(....).)))))
[1]
  folding enthalpy: -32.8 kcal/mol
[2]
  Tm: 52.9 °C

## CGCCAGAAATGGCG (((((....)))))
[1]
  folding enthalpy: -31.5 kcal/mol
[2]
  Tm: 66.4 °C

## GGCTCCGAAAGGATAGCC ((((((....)))..)))
[1]
  folding enthalpy: -39.5 kcal/mol
[2]
  Tm: 52.4 °C

## GCGCTGGGAAACCAACGC (((.(((....))).)))
[1]
  folding enthalpy: -47.8 kcal/mol
[2]
  Tm: 52.7 °C

## GAAAGCGAAAGCTCCTTC ((((((....)))..)))
[1]
  folding enthalpy: -10.2 kcal/mol
[2]
  Tm: 31.4 °C

## GGGCAGCGAAAGCTCCCC (((.(((....))).)))
[1]
  folding enthalpy: -18.3 kcal/mol
[2]
  Tm: 56.3 °C

## GAGCGAGCGAAAGCTCTC (((..(((....))))))
[1]
  folding enthalpy: -8.27 kcal/mol
[2]
  Tm: 35.5 °C

## GATCTGGGACAGATC ((((((...))))))
[1]
  folding enthalpy: -35.5 kcal/mol
[2]
  Tm: 58.1 °C

## GTAGCTGGAAACAGCCAC ((.((((....)))).))
[1]
  folding enthalpy: -14.3 kcal/mol
[2]
  Tm: 37.7 °C

## GATCGTCGCCACGATC ((((((....))))))
[1]
  folding enthalpy: -42.1 kcal/mol
[2]
  Tm: 53.8 °C
